In ChEMBL document CHEMBL1151741, “Aryl bis(diazeniumdiolates): potent inducers of S-glutathionylation of cellular proteins and their in vitro antiproliferative activities” (J Med Chem, 2008):
Each block holds one molecule with its values, some of them ahead of it. Activity calls are given as the source filed them. The rule behind the calls is not given here.

Assays:
[1] = test system: HCT-15; assay: Antiproliferative activity against human HCT-15 cells after 72 hrs by MTT assay; type: functional, cell-based; settings: HCT-15, 72 h
In short: (§1)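 Cells kept in RPMI 1640 with 10% fetal calf serum, penicillin/streptomycin and 2 mM glutamine at 37 °C, 5% CO2. Seeded at 10⁴ per well and grown 24 h. Increasing drug concentrations (from 10 mM DMSO stocks, diluted in PBS) were added for 72 h at 37 °C. Proliferation was read by MTT. Six repeats per concentration, at least two independent experiments. IC50 is 50% proliferation inhibition; TGI is total growth inhibition.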

[2] = Antiproliferative activity against human H441 cells after 72 hrs by MTT assay; type: functional, cell-based; settings: NCI-H441, 72 h; in short: as §1
[3] = test system: PC-3; assay: Antiproliferative activity against human PC-3 cells after 72 hrs by MTT assay; type: functional, cell-based; settings: PC-3, 72 h; in short: as §1
[4] = test system: HL-60; assay: Induction of protein S-glutathionylation in human HL-60 cell lysate at 5 uM; type: functional, cell-based
In short: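 Equal numbers of HL-60 cells in complete RPMI medium were given 5 μM compound or a DMSO vehicle control. Cells were lysed in pH 7.2 Hepes/NP-40/deoxycholate buffer with protease inhibitors. 10 μg of protein was run on SDS-PAGE under nonreducing conditions and blotted to PVDF. Blots were probed with anti-glutathione monoclonal antibody (1:1000, 3 h, room temperature), then HRP secondary, with ECL detection. Blots were stripped and reprobed for β-actin as a loading control.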

[5] = test system: U-937; assay: Antiproliferative activity against human U937 cells after 72 hrs by MTT assay; type: functional, cell-based; settings: U-937, 72 h; in short: as §1
[6] = test system: HT-29; assay: Antiproliferative activity against human HT-29 cells after 72 hrs by MTT assay; type: functional, cell-based; settings: HT-29, 72 h; in short: as §1
[7] = Antiproliferative activity against human HCT 116 cells after 72 hrs by MTT assay; type: functional, cell-based; settings: HCT-116, 72 h; in short: as §1
[8] = test system: A549; assay: Antiproliferative activity against human A549 cells after 72 hrs by MTT assay; type: functional, cell-based; settings: A549, 72 h; in short: as §1
[9] = test system: HL-60; assay: Antiproliferative activity against human HL-60 cells after 72 hrs by MTT assay; type: functional, cell-based; settings: HL-60, 72 h; in short: as §1
[10] = Nitric oxide release measured per mole of compound at pH 7.4 in presence of glutathione
In short: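 Compound stock was injected into 0.1 M phosphate buffer, pH 7.4, containing 4 mM GSH and 50 μM DTPA, sparged with inert gas. NO was followed by chemiluminescence at 37 °C until the signal returned to baseline (25 min – 5 h). The integrated curve gave mol NO per mol compound.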

[11] = test system: OVCAR-3; assay: Antiproliferative activity against human OVCAR-3 cells after 72 hrs by MTT assay; type: functional, cell-based; settings: OVCAR-3, 72 h; in short: as §1
[12] = test system: OVCAR-5; assay: Antiproliferative activity against human OVCAR5 cells after 72 hrs by MTT assay; type: functional, cell-based; settings: OVCAR-5, 72 h; in short: as §1

Compound: CN(C)/[N+]([O-])=N/Oc1cc(O/N=[N+](\[O-])N2CCCC2)c([N+](=O)[O-])cc1[N+](=O)[O-]
Activity [4]: Active | IC50 [9]: 2.3 µM | TGI [9]: 4.9 µM | Activity [10]: 3.6 mol/mol

Compound: CCOC(=O)N1CCN(/[N+]([O-])=N/Oc2cc(O/N=[N+](\[O-])N(CC)CC)c([N+](=O)[O-])cc2[N+](=O)[O-])CC1
Activity [4]: Active | IC50 [9]: 2.1 µM | TGI [9]: 5 µM | Activity [10]: 3.1 mol/mol

Compound: CN(C)/[N+]([O-])=N/Oc1cc(O/N=[N+](\[O-])N2CCCCC2)c([N+](=O)[O-])cc1[N+](=O)[O-]
Activity [4]: Active | IC50 [9]: 1.7 µM | TGI [9]: 4.9 µM | Activity [10]: 3.7 mol/mol

Compound: O=C(O)[C@@H]1CCCN1/[N+]([O-])=N/Oc1cc(O/N=[N+](\[O-])N2CCC[C@H]2C(=O)O)c([N+](=O)[O-])cc1[N+](=O)[O-]
Activity [4]: inactive | IC50 [9]: 9.6 µM | TGI [9]: > 10 µM | Activity [10]: 3.5 mol/mol

Compound: CCN(CC)C(=O)N1CCN(/[N+]([O-])=N/Oc2cc(O/N=[N+](\[O-])N(C)C)c([N+](=O)[O-])cc2[N+](=O)[O-])CC1
Activity [4]: Active | IC50 [9]: 1.9 µM | TGI [9]: 4.9 µM | Activity [10]: 3.5 mol/mol

Compound: CNc1ccc(C(=O)Oc2cc(O/N=[N+](\[O-])N(C)C)c([N+](=O)[O-])cc2[N+](=O)[O-])cc1
IC50 [1]: 5.7 µM | TGI [1]: > 10 µM | IC50 [2]: 4.9 µM | TGI [2]: > 10 µM | IC50 [3]: > 10 µM | TGI [3]: > 10 µM | Activity [4]: Active | IC50 [5]: 2.7 µM | TGI [5]: 5.5 µM | IC50 [6]: 7 µM | TGI [6]: > 10 µM | IC50 [7]: 5.5 µM | TGI [7]: > 10 µM | IC50 [8]: > 10 µM | TGI [8]: > 10 µM | TGI [9]: > 10 µM | Activity [10]: 1.4 mol/mol | IC50 [11]: 5 µM | TGI [11]: 9.5 µM | IC50 [12]: 7.8 µM | TGI [12]: > 10 µM

Compound: O=[N+]([O-])c1cc([N+](=O)[O-])c(O/N=[N+](\[O-])N2CCC[C@H]2CO)cc1O/N=[N+](\[O-])N1CCC[C@H]1CO
Activity [4]: Active | IC50 [9]: 4 µM | TGI [9]: > 10 µM | Activity [10]: 2.5 mol/mol

Compound: CCN(CC)C(=O)N1CCN(/[N+]([O-])=N/Oc2cc(O/N=[N+](\[O-])N(CC)CC)c([N+](=O)[O-])cc2[N+](=O)[O-])CC1
Activity [4]: Active | IC50 [9]: 2.9 µM | TGI [9]: > 10 µM | Activity [10]: 3 mol/mol

Compound: CCN(CC)/[N+]([O-])=N/Oc1cc(O/N=[N+](\[O-])N2CCCC2CO)c([N+](=O)[O-])cc1[N+](=O)[O-] (centres undefined)
Activity [4]: Active | IC50 [9]: 1.8 µM | TGI [9]: 4 µM | Activity [10]: 3 mol/mol

Second part, led by results:

IC50 [1]: 2.5 µM | IC50 [3]: 5 µM | IC50 [5]: 1.3 µM | IC50 [6]: 4.5 µM | IC50 [8]: 9.1 µM | IC50 [9]: 1.2 µM | IC50 [11]: 1.3 µM | IC50 [12]: 3.3 µM
Compound: CCOC(=O)N1CCN(/[N+]([O-])=N/Oc2cc(O/N=[N+](\[O-])N(C)C)c([N+](=O)[O-])cc2[N+](=O)[O-])CC1
TGI [1]: 4 µM | IC50 [2]: 5 µM | TGI [2]: 7 µM | TGI [3]: 7 µM | Activity [4]: Active | TGI [5]: 3 µM | TGI [6]: 10 µM | IC50 [7]: 2.4 µM | TGI [7]: 4 µM | TGI [8]: > 30 µM | TGI [9]: 2 µM | Activity [10]: 2.7 mol/mol | TGI [11]: 2.3 µM | TGI [12]: 9 µM

IC50 [9]: 1.2 µM
Compound: CN(C)/[N+]([O-])=N/Oc1cc(O/N=[N+](\[O-])N2CCN(c3ncccn3)CC2)c([N+](=O)[O-])cc1[N+](=O)[O-]
Activity [4]: Active | TGI [9]: 5 µM | Activity [10]: 3.5 mol/mol

IC50 [9]: 0.9 µM
Compound: CCCCOC(=O)N1CCN(/[N+]([O-])=N/Oc2cc(O/N=[N+](\[O-])N(C)C)c([N+](=O)[O-])cc2[N+](=O)[O-])CC1
Activity [4]: Active | TGI [9]: 2.7 µM | Activity [10]: 3.1 mol/mol

IC50 [9]: 1.5 µM
Compound: CC1CCCCN1/[N+]([O-])=N/Oc1cc(O/N=[N+](\[O-])N(C)C)c([N+](=O)[O-])cc1[N+](=O)[O-] (centres undefined)
Activity [4]: Active | TGI [9]: 4.9 µM | Activity [10]: 3 mol/mol

IC50 [9]: 1.6 µM
Compound: CCCOC(=O)N1CCN(/[N+]([O-])=N/Oc2cc(O/N=[N+](\[O-])N(C)C)c([N+](=O)[O-])cc2[N+](=O)[O-])CC1
Activity [4]: Active | TGI [9]: 3.9 µM | Activity [10]: 3.7 mol/mol

IC50 [1]: 1.7 µM | IC50 [3]: 3.3 µM | IC50 [5]: 0.8 µM | IC50 [6]: 2.4 µM | IC50 [8]: 5.1 µM | IC50 [9]: 1 µM | IC50 [11]: 1.7 µM | IC50 [12]: 2.5 µM
Compound: CN(C)/[N+]([O-])=N/Oc1cc(O/N=[N+](\[O-])N2CCCC2CO)c([N+](=O)[O-])cc1[N+](=O)[O-] (centres undefined)
TGI [1]: 3.3 µM | IC50 [2]: 2.1 µM | TGI [2]: 4.5 µM | TGI [3]: 7 µM | Activity [4]: Active | TGI [5]: 1.2 µM | TGI [6]: 4.5 µM | IC50 [7]: 1.6 µM | TGI [7]: 3.6 µM | TGI [8]: 6 µM | TGI [9]: 2 µM | Activity [10]: 3 mol/mol | TGI [11]: 3.8 µM | TGI [12]: 4 µM

IC50 [1]: 1.6 µM | IC50 [3]: 3.3 µM | IC50 [5]: 0.9 µM | IC50 [6]: 2.5 µM | IC50 [8]: 3.9 µM | IC50 [9]: 0.9 µM | IC50 [11]: 1.4 µM | IC50 [12]: 1.9 µM
Compound: CCOC(=O)N1CCN(/[N+]([O-])=N/Oc2cc(O/N=[N+](\[O-])N3CCN(C(=O)N(CC)CC)CC3)c([N+](=O)[O-])cc2[N+](=O)[O-])CC1
TGI [1]: 4.5 µM | IC50 [2]: 1.7 µM | TGI [2]: 4 µM | TGI [3]: 8 µM | Activity [4]: Active | TGI [5]: 3 µM | TGI [6]: 6.5 µM | IC50 [7]: 1.5 µM | TGI [7]: 4 µM | TGI [8]: 10 µM | TGI [9]: 3 µM | Activity [10]: 2.9 mol/mol | TGI [11]: 4 µM | TGI [12]: 5.5 µM

IC50 [9]: 1 µM
Compound: CCN(CC)/[N+]([O-])=N/Oc1cc(O/N=[N+](\[O-])N(C)C)c([N+](=O)[O-])cc1[N+](=O)[O-]
Activity [4]: Active | TGI [9]: 2.3 µM | Activity [10]: 3.8 mol/mol
